# Experimental data: ChEMBL document CHEMBL1122794, “[(Arylcarbonyl)oxy]propanolamines. 1. Novel beta-blockers with ultrashort duration of action” (J Med Chem, 1984)
# Key:
# Adrenergic receptor beta [1] = target: T1, Adrenergic receptor beta (Homo sapiens, UniProt P08588+P07550+P13945); assay: In Vitro inhibition of the beta adrenergic receptor in guinea pig atria; type: tissue-based, Cavia porcellus; details: target entry is the homologue from another species
# Adrenergic receptor beta [2] = target: T1, Adrenergic receptor beta; assay: In vitro blocking of beta adrenergic receptor in guinea pig trachea; type: tissue-based, Cavia porcellus; details: target entry is the homologue from another species
# [3] = Selectivity determined by expression 10[pA2(atria) - pA2 (trachea)] in guinea pig; type: functional, Cavia porcellus
# [4] = t1/2 in canine liver; type: ADME, Canis lupus familiaris; details: dog
# [5] = Time in which 1/2 of the initial amount disappeared in human blood.; type: ADME, organism-based
# Summary of the method: (§1)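 1 mL of solution containing 50 µg of compound was added to 1 mL of dog or human whole blood, or to 1 mL of 33% (w/v) canine liver homogenate. They were assayed by HPLC on a phenyl column with 60% acetonitrile/40% 0.05 M sodium phosphate (pH 6.6) and UV detection. Half-life was read graphically from concentration versus time.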
# [6] = T1/2 in canine blood; type: ADME, […], Canis lupus familiaris; details: dog; summary of the method: as §1
# Canis familiaris [7] = species: Canis familiaris; assay: Time taken for 80% recovery at a dose of 209 microg (3-h infusion period); type: functional, organism-based; details: Canis lupus familiaris
# Canis familiaris [8] = species: Canis familiaris; assay: Time taken for 80% recovery at a dose of 50 microg (3-h infusion period); type: functional, organism-based; details: Canis lupus familiaris
# [9] = Stability at pH 7.4 and 37 degree Celsius (after 18 h); type: physicochemical; details: buffer
# Summary of the method: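 Chemical stability was tested in pH 7.4 buffer at 37 °C. The percentage of parent compound remaining after 18 h of incubation was recorded.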
# Canis familiaris [10] = species: Canis familiaris; assay: Time taken for 80% recovery at a dose of 226 microg (3-h infusion period); type: functional, organism-based; details: Canis lupus familiaris
# Canis familiaris [11] = species: Canis familiaris; assay: Time taken for 80% recovery at a dose of 7 microg (3-h infusion period); type: functional, organism-based; details: Canis lupus familiaris
# Summary of the method: (§2)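 After the infusion ended, the time to 80% recovery of the blockade was recorded as duration of action. The listed dose is the average amount infused per minute over the 3-h period, in µg/(kg min).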
# Canis familiaris [12] = species: Canis familiaris; assay: Percent inhibition of isoproterenol induced tachycardia at a dose of 7 microg (3-h infusion period); type: functional, Canis lupus familiaris
# [13] = target: Beta-2 adrenergic receptor (Cavia porcellus) (UniProt Q8K4Z4); assay: In Vitro evaluation for […] selectivity in guinea pig
# Summary of the method: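 Selectivity index calculated as 10^[pA2(atria) − pA2(trachea)] from pA2 values measured in isolated guinea pig atria and trachea. A minus sign denotes β2 selectivity.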
# Canis familiaris [14] = species: Canis familiaris; assay: Time taken for 80% recovery at a dose of 59 microg (3-h infusion period); type: functional, organism-based; details: Canis lupus familiaris; summary of the method: as §2
# Canis familiaris [15] = species: Canis familiaris; assay: Time taken for 80% recovery at a dose of 123 microg (3-h infusion period); type: functional, organism-based; details: Canis lupus familiaris
# Canis familiaris [16] = species: Canis familiaris; assay: Time taken for 80% recovery at a dose of 28 microg (3-h infusion period); type: functional, organism-based; details: Canis lupus familiaris
# Sequence of Beta-2 adrenergic receptor (Cavia porcellus) (Q8K4Z4 whole entry, looked up): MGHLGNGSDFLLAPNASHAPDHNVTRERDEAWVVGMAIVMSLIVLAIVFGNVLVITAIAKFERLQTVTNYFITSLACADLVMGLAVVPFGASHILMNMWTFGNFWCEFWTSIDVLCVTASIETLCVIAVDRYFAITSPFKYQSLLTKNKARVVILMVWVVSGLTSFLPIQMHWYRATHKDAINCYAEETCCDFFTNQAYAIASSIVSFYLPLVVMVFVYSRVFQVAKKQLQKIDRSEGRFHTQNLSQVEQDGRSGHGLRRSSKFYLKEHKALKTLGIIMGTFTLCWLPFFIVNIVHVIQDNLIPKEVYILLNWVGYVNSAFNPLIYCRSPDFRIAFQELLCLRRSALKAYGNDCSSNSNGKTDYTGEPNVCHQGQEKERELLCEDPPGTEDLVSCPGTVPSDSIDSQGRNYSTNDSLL
Structure (SMILES),pA2 (Adrenergic receptor beta [1]),pA2 (Adrenergic receptor beta [2]),Selectivity [3],half-life [4] [min],half-life [6] [min],also measured
COc1ccc(CCNCC(O)COC(=O)c2cccc(F)c2)cc1OC (stereo not given),6.4,6.2,2,,,
COc1ccc(C(=O)OCC(O)CNC(C)C)cc1 (stereo not given),6,6.3,-2,37,150,half-life [5]: 55 min; Recovery time (Canis familiaris [7]): > 60 min
Cc1ccccc1C(=O)OCC(O)CNC(C)C (stereo not given),6.5,7.1,-4,147,> 180,Recovery time (Canis familiaris [8]): > 60 min; half-life [5]: > 180 min; remaining at 18 h [9]: 100%
CC(C)(C)NCC(O)COC(=O)C1CCCC1 (stereo not given),5.3,,,,,
COc1ccc(CCNCC(O)COC(=O)c2ccccc2C)cc1OC (stereo not given),7,6.8,2,,,Recovery time (Canis familiaris [10]): > 60 min; remaining at 18 h [9]: 94%
CC(C)NCC(O)COC(=O)c1cccc(N)c1 (stereo not given),6.4,6.8,-2.5,> 180,> 180,Recovery time (Canis familiaris [11]): > 60 min; Inhibition (Canis familiaris [12]): 80%
C=CCOc1cccc(C(=O)OCC(O)CNC(C)C)c1 (stereo not given),6.8,6.8,1,,,
CC(=O)Nc1ccc(C(=O)OCC(O)CNC(C)C)cc1 (stereo not given),5.8,5.2,4,,,
CC(C)(C)NCC(O)COC(=O)Cc1ccccc1 (stereo not given),5.6,,,,16,half-life [5]: 6.3 min
COc1ccc(CCNCC(O)COC(=O)c2ccc(N)cc2)cc1OC (stereo not given),6.5,5.7,6,,,
COc1ccc(CCNCC(O)C(=O)Oc2ccccc2)cc1OC (stereo not given),5.9,5.9,,,,Selectivity [13]: 1
CC(C)NCC(O)COc1ccccc1 (stereo not given),8,7.4,4,,,
CC(C)NCC(O)COC(=O)c1cccc([N+](=O)[O-])c1 (stereo not given),6.8,7.2,-2.5,,,
CC(C)NCC(O)COC(=O)c1ccc(F)cc1 (stereo not given),6.6,7.3,-5,3,4,half-life [5]: 3.5 min
Cc1ccccc1OCC(O)CNC(C)C (stereo not given),8.6,8.2,3,,,
COc1ccc(CCNCC(O)COC(=O)c2ccc(F)cc2)cc1OC (stereo not given),7,6.7,2,,,Recovery time (Canis familiaris [14]): > 60 min

Structure (SMILES),pA2 (Adrenergic receptor beta [1]),pA2 (Adrenergic receptor beta [2]),Selectivity [3],half-life [4] [min],half-life [6] [min],also measured
CC(C)(C)NCC(O)COC(=O)c1cccc2ccccc12 (stereo not given),6.8,7.4,-4,> 180,> 180,
Cc1ccccc1C(=O)OCC(O)CNC(C)(C)C (stereo not given),7.3,7.9,-4,> 180,> 180,half-life [5]: > 180 min; remaining at 18 h [9]: 100%
CC(C)(C)NCC(O)COC(=O)c1cccc(OCc2ccccc2)c1 (stereo not given),,,,> 180,> 180,
CC(C)NCC(O)COC(=O)c1ccc2c(c1)OCO2 (stereo not given),6.9,,,29,,Recovery time (Canis familiaris [15]): 50 min
C#CC(C)(C)NCC(O)COC(=O)c1ccccc1F (stereo not given),6.6,6.7,1,7,12,
CCCOc1ccc(C(=O)OCC(O)CNC(C)(C)C)cc1 (stereo not given),5.4,,,,,
CC(C)NCC(O)COC(=O)c1cccc(F)c1 (stereo not given),,,,11,52,half-life [5]: 8 min
CC(C)(C)NCC(O)COC(=O)CCc1ccccc1 (stereo not given),< 6,,,,< 2.5,half-life [5]: 71 min
COc1ccc(CCNCC(O)C(=O)Oc2ccccc2C)cc1OC (stereo not given),5.9,,,,,
C=CCOc1ccc(C(=O)OCC(O)CNC(C)(C)C)cc1 (stereo not given),6,,,,,
Cc1cccc(C(=O)OCC(O)CNC(C)(C)C)c1 (stereo not given),7,7.3,-2,,,
CC(C)(C)NCC(O)COC(=O)c1ccc2c(c1)OCO2 (stereo not given),6.9,,,,,Recovery time (Canis familiaris [16]): > 60 min
CC(C)(C)NCC(O)COC(=O)c1ccncc1 (stereo not given),5.3,,,,,
CNC(=O)NCC(C)(C)NCC(O)COC(=O)c1ccccc1F (stereo not given),6.5,8.1,-39,5,12,
Cc1cccc(C(=O)OCC(O)CNC(C)C)c1 (stereo not given),6.8,7.3,-3,,,
